Data on one compound can be found in ChEMBL document CHEMBL4725354 (J Med Chem, 2020).

What is called IC50 is the concentration that inhibits the measured activity by half. What is called GI50 is the concentration that inhibits growth by half.

Data set [1] deals with T1, Broad substrate specificity ATP-binding cassette transporter ABCG2 (Homo sapiens, UniProt Q9UNQ0).
T1 sequence (Q9UNQ0 whole entry): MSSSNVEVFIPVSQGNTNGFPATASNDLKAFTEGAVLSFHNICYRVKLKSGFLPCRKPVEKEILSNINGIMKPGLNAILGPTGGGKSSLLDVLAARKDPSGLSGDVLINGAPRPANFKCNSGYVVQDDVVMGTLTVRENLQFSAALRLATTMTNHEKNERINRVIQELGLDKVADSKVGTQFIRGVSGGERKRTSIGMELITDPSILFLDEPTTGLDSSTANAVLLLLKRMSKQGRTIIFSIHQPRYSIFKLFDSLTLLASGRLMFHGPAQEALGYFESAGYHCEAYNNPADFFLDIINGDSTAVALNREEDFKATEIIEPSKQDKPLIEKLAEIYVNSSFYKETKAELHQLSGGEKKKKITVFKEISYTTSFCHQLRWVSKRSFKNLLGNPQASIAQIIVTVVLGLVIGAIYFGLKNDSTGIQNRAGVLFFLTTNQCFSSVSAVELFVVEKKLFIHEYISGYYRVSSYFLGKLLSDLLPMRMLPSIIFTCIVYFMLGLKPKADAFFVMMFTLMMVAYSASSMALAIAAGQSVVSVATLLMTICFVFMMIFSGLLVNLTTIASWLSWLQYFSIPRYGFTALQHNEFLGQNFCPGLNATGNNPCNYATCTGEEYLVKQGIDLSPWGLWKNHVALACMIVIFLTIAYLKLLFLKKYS
As to the kind of experiment: Inhibition of human ABCG2 expressed in MDCK2 cells co-expressing GFP preincubated for 15 mins followed by pheophorbideA addition and measured after 2 hrs by flow cytometric analysis. The data set is classed as cell-based, MDCK-II. In a few lines: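 Pheophorbide A added to 0.5 µM final and incubated 2 h. Read by flow cytometry (ex 488, em 695/50 nm); GFP expression checked at 525/30 nm. IC50 from 3- or 4-parameter logistic fit.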
In general terms: In flow cytometry, cells or beads pass a laser one at a time.

The next data set deals with ABCC1. The experiment in a line: Therapeutic ratio of GI50 for Growth inhibition of MDCK2 cells over expressing human ABCC1 to IC50 for inhibition of human ABCC1 expressed in MDCK2 cells preincubated for 30 mins followed by calcein AM addition and measured every 60 secs for 60 mins by fluorescence assay. The conditions noted are these: dog, MDCK2 cells overexpressing human ABCC1, probe calcein AM.

Data set [2] in a line: Cytotoxicity against MDCK2 cells over expressing human ABCG2 assessed as reduction in cell viability after 72 hrs by MTT assay. The data set is classed as ADME, cell-based, Canis lupus familiaris, MDCK-II. The conditions noted are these: dog, MDCK2 cells overexpressing human ABCG2. In a few lines:
(§1)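 MTT viability assay. Compound dilutions in culture medium (3.2 to 1000 µM as prepared). About 2,000 cells per well, 72 h at 37 °C, 5% CO2. Culture medium set as 100% and 10% DMSO as 0% viability. MTT added for 1 h, formazan dissolved in DMSO, absorbance read at 570 nm with 690 nm background. GI50 from nonlinear regression of absorbance vs log concentration; at least three independent experiments, duplicates, mean ± SEM.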

Data set [3] can be described thus: Cytotoxicity against human A2780/ADR cells over expressing ABCB1 assessed as reduction in cell viability after 72 hrs by MTT assay. The conditions noted are these: A2780/ADR cells overexpressing ABCB1. The data set is classed as ADME, cell-based. In a few lines:
as §1
A general note: Tetrazolium dyes change colour on reduction, which living cells bring about.

Data set [4] is described as follows: Cytotoxicity against MDCK cells over expressing ABCC1 assessed as reduction in cell viability after 72 hrs by MTT assay. The data set is classed as ADME, cell-based, Canis lupus familiaris, MDCK-II. To be noted: dog, MDCK cells overexpressing ABCC1. In a few lines: as §1
Data set [5] concerns ABCG2. The experiment in a line: Therapeutic ratio of GI50 for growth inhibition of MDCK2 cells over expressing human ABCG2 to IC50 for inhibition of human ABCG2 expressed in MDCK2 cells co-expressing GFP. To be noted: dog, MDCK2 cells overexpressing human ABCG2.
Data set [6] in a line: Cytotoxicity against human A2780 cells assessed as reduction in cell viability after 72 hrs by MTT assay.
The subject of data set [7] is MDCK-II. As to the kind of experiment: Cytotoxicity against MDCK2 cells assessed as reduction in cell viability at 10 uM after 72 hrs by MTT assay. The data set is classed as cell-based, Canis lupus familiaris. To be noted: dog. In a few lines: (§2)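 Single-concentration screen at 10 µM in MDCK II BCRP and parental MDCK II cells. MTT assay, 72 h at 37 °C, 5% CO2. Viability referenced to culture medium (100%) and 10% DMSO (0%). Mean ± SEM of at least three independent experiments with duplicates.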

The nature of data set [8]: Cytotoxicity against MDCK2 cells assessed as reduction in cell viability after 72 hrs by MTT assay. The data set is classed as cell-based, Canis lupus familiaris, MDCK-II. The conditions noted are these: dog. In a few lines: as §1
In data set [9] the target is ATP-dependent translocase ABCB1 (Homo sapiens, UniProt P08183). As to the kind of experiment: Inhibition of human ABCB1 expressed in A2780/ADR cells preincubated for 30 mins followed by calcein AM addition and measured every 60 secs for 60 mins by fluorescence assay. The data set is classed as cell-based. In a few lines:
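ABCB1 in A2780/ADR cells (kept resistant by one passage in 1 µM doxorubicin every 10 passages). 30,000 cells per well in Krebs-HEPES buffer, preincubated 30 min at 37 °C with inhibitor. Calcein AM added from a 3.125 µM solution. Fluorescence (ex 485, em 520 nm) read every 60 s for 60 min. Initial linear slopes vs log concentration fitted to give IC50.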

Data set [10] deals with T2, ABCG2 (Homo sapiens, UniProt Q9UNQ0).
T2 sequence (Q9UNQ0 whole entry): T1 sequence (Q9UNQ0 whole entry)
The experiment in a line: Inhibition of human ABCG2 expressed in MDCK2 cells co-expressing GFP preincubated for 15 mins followed by pheophorbideA addition and measured after 2 hrs by flow cytometric analysis relative to control. The data set is classed as cell-based, MDCK-II. The conditions noted are these: probe pheophorbide A, read-out: Imax.

The test system of data set [11] is MDCK-II. The experiment in a line: Cytotoxicity against MDCK2 cells over expressing human ABCG2 at 10 uM assessed as reduction in cell viability after 72 hrs by MTT assay. The data set is classed as ADME, cell-based, Canis lupus familiaris. The conditions noted are these: dog. In a few lines:
as §2

A further data set has as its system ABCB1. The experiment in a line: Therapeutic ratio of GI50 for Growth inhibition of A2780/ADR cells over expressing human ABCB1 to IC50 for inhibition of human ABCB1 expressed in A2780/ADR cells preincubated for 30 mins followed by calcein AM addition and measured every 60 secs for 60 mins by fluorescence assay. The conditions noted are these: A2780/ADR cells overexpressing human ABCB1, probe calcein AM.

Chain of ATP-dependent translocase ABCB1 (P08183 whole entry): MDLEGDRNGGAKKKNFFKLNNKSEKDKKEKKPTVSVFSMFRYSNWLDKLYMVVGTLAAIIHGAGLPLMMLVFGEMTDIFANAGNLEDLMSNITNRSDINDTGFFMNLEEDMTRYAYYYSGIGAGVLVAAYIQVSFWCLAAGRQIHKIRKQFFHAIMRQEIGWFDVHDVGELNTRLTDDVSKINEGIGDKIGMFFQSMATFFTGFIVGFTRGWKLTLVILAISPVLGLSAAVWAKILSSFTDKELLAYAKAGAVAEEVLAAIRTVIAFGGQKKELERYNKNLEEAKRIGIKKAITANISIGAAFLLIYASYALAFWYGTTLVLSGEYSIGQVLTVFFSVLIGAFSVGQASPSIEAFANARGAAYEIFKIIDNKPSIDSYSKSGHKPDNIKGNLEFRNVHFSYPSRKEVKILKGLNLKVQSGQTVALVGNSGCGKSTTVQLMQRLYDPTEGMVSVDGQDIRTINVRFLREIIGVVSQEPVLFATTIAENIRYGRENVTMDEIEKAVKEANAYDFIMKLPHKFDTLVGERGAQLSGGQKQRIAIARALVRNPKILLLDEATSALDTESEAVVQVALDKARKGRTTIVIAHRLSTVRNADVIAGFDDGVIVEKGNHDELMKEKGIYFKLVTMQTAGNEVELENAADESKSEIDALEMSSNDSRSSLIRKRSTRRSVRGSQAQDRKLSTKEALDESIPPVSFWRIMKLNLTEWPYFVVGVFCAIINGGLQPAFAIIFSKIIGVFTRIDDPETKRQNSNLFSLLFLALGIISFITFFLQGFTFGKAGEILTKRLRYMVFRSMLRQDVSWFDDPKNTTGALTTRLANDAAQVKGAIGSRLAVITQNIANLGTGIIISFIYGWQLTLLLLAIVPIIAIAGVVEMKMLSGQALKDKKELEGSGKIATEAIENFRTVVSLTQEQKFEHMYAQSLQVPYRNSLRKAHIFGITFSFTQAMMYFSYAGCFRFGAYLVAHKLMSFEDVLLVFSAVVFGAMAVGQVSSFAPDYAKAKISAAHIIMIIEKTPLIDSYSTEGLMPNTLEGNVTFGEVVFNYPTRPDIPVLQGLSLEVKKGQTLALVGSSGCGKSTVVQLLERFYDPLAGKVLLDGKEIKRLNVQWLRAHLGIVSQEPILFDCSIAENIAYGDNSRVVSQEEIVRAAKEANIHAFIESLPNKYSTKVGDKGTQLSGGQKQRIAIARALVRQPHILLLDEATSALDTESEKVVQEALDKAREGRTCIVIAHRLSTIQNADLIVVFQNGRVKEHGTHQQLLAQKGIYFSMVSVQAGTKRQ

Consider `Cc1cc(Nc2ccc3ncccc3c2)nc(-c2ccccc2)n1`, for which the half-maximal inhibitory concentration (IC50) in data set [1] is 0.151 µM; in data set [9], 5.13 µM. Also, the selectivity ratio was 4.9 with ABCC1, 279 with ABCG2 [5] and 5.6 with ABCB1. Besides, the GI50 at 72 h in data set [2] came to 42.1 µM; in data set [3] it was 28.9 µM; in data set [4], 35.4 µM; in data set [6], 22.6 µM; in data set [8], 38.4 µM. The Activity result in the data set on MDCK-II [7] and in the data set with MDCK-II [11] was “Non-Toxic” in each case. Further, the Emax at 2 h on ABCG2 [10] is 79%.
